Results taken from ChEMBL document CHEMBL1165914, “Characterization of 4-methyl-2-oxo-1,2-dihydroquinolin-6-yl acetate as an effective antiplatelet agent” (2010).
Calls of active or inactive are those of the source. The rule behind the calls is not given here.

Legend:
Homo sapiens [1] = organism: Homo sapiens; assay: Inhibition of human platelet CRTAase assessed as inhibition of acetylation of glutathione S-transferase; design: concentration or dose not given beside the values; conditions: concentration not given here
Procedure, shortened: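 Platelet lysate as enzyme source. Acetoxy substrate preincubated with CRTAase and GST in potassium phosphate buffer pH 6.5, 37 °C, 10 min; GSH and CDNB then added and absorbance read at 340 nm. Activity unit is % inhibition of GST activity; mean of five observations.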

Platelet [2] = assay: Antiplatelet activity in human platelet rich plasma assessed as inhibition of ADP-induced platelet aggregation measured for 6 mins by aggregometry; assay type: functional
Homo sapiens [3] = organism: Homo sapiens; assay: Activation of human platelet NOS assessed as increase in nitric oxide level by flow cytometry
Procedure, shortened: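 Platelets incubated with compounds, then intracellular NO measured by flow cytometry following the Imrich and Kobzik method.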

Rattus norvegicus [4] = assay: Ex vivo antiplatelet activity in Sprague-Dawley rat platelets assessed as inhibition of arachidonic acid-induced platelet aggregation at 133 umole/kg, po after 24 hrs by aggregometry; assay type: functional, organism-based
Procedure, shortened: (§1)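 Rats dosed orally and killed 24 h later. Blood taken by cardiac puncture and centrifuged as for PRP/PPP preparation (180g 10 min; 2500g 10 min). ADP- or AA-induced aggregation then measured by light-transmittance aggregometry.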

Rattus norvegicus [5] = assay: Ex vivo antiplatelet activity in Sprague-Dawley rat platelets assessed as inhibition of ADP-induced platelet aggregation at 133 umole/kg, po after 24 hrs by aggregometry; assay type: functional, organism-based; procedure, shortened: as §1
Rattus norvegicus [6] = assay: Inhibition of COX1 in po dosed Sprague-Dawley rat after 24 hrs by ELISA; assay type: functional, organism-based
Platelet [7] = assay: Antiplatelet activity in human platelet rich plasma assessed as inhibition of arachidonic acid-induced platelet aggregation measured for 6 mins by aggregometry; assay type: functional
Rattus norvegicus [8] = assay: Inhibition of COX1 in po dosed Sprague-Dawley rat after 24 hrs by ELISA relative to control; assay type: functional

Row | Compound | inhibition (Homo sapiens [1]) | inhibition (Platelet [2]) | other results
1 | CCCCCCc1c(C)c2ccc(OC(C)=O)cc2[nH]c1=O | 2% | – | –
2 | CCOC(=O)Cn1c(=O)cc(C)c2ccc(OC(C)=O)cc21 | 10% | Active | –
3 | CC(=O)Oc1cccc2c(C)cc(=O)[nH]c12 | 12% | Active | Activity (Homo sapiens [3]): Active
4 | CCOC(=O)COc1cc(C)c2cc(OC(C)=O)ccc2n1 | 28.6% | inactive | –
5 | CC(=O)Oc1ccccc1C(=O)O | – | – | inhibition (Rattus norvegicus [4]): Active; inhibition (Rattus norvegicus [5]): Active; inhibition (Rattus norvegicus [6]): Active
6 | CC(=O)Oc1ccc2c(C)cc(=O)[nH]c2c1 | 13.2% | Active | Activity (Homo sapiens [3]): Active
7 | CCCCCCc1c(C)c2cc(OC(C)=O)ccc2[nH]c1=O | 7% | – | –
8 | Cc1cc(=O)[nH]c2ccc(O)cc12 | 0% | – | inhibition (Rattus norvegicus [4]): inactive; inhibition (Rattus norvegicus [5]): inactive; inhibition (Rattus norvegicus [6]): inactive
9 | CCOC(=O)COc1cc(C)c2ccc(OC(C)=O)cc2n1 | 13.2% | inactive | –
10 | CCc1c(C)c2ccc(OC(C)=O)cc2[nH]c1=O | 13% | – | –
11 | CCc1c(C)c2cccc(OC(C)=O)c2[nH]c1=O | 11.5% | – | –
12 | CC(=O)Oc1ccc2[nH]c(=O)cc(C)c2c1 | 31% | Active | Activity (Homo sapiens [3]): Active; inhibition (Platelet [7]): Active; inhibition (Rattus norvegicus [4]): Active; inhibition (Rattus norvegicus [5]): Active; fold change (FC) (Rattus norvegicus [8]): 3.5
13 | CCOC(=O)Cn1c(=O)cc(C)c2cc(OC(C)=O)ccc21 | 23% | Active | –
14 | CCCCCCc1c(C)c2cccc(OC(C)=O)c2[nH]c1=O | 0% | – | –
15 | CC(=O)Oc1cc(=O)[nH]c2ccccc12 | 0% | – | –
16 | CCc1c(C)c2cc(OC(C)=O)ccc2[nH]c1=O | 26% | – | –
